Assay outcomes as filed in PubChem.
An excerpt weighted towards active compounds, which were near 1.6% of everything screened.
Vif inh = inhibitors of HIV Vif. HEK293T cells, Vif self-association by quenched fluorescence, imaging, 24 h. inhibition, % at 7.49 µM. hit rate 0.35% among 340,000. AID 602346; in the data active = inhibition above about 50%, passing the limit was not always enough; inconclusive = no clear call, values can overlap the other calls; inactive = below about 31%
TAG inh = inhibitors of triacylglycerol accumulation; H9c2 cells, Nile Red lipid (TAG) fluorescence; cells loaded with 200 µM oleic acid; inhibition, % at 12.5 µM; hit rate 0.66% among 230,000;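 active = pattern-corrected inhibition of lipid staining of at least 50% with the nuclear-stain viability signal not falling by more than 50%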
SR-BI HDL uptake = inhibitors of mouse SR-BI mediated HDL lipid uptake; Q61009; ldlA[mSR-BI] CHO cells, DiI-HDL uptake fluorescence, 3 h; inhibition, % at 12.5 µM; hit rate 0.96% among 320,000;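 active = mean replicate inhibition of at least 70% and a set share of replicates each scoring 70 or more; inconclusive = meets just one of the two criteria; inactive = fails both criteria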
Target sequence (Q61009 whole entry, looked up): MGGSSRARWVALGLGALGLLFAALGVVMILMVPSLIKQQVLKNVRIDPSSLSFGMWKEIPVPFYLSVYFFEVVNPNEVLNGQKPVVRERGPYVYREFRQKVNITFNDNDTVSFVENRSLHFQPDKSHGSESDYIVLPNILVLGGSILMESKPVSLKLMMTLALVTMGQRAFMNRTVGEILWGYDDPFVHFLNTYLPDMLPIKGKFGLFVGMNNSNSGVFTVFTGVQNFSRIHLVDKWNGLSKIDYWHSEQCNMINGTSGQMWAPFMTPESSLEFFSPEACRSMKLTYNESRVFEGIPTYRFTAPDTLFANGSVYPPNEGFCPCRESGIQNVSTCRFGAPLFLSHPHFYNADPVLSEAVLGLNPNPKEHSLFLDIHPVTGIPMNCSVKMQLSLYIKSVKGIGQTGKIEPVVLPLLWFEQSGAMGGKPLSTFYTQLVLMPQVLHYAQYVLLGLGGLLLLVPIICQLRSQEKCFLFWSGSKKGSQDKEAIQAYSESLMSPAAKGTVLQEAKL
Bfl-1 A1 inh = inhibitors of the anti-apoptotic protein A1, read as caspase activation | AID 2462 | hit rate 0.066% among 330,000 | MEF A1-2A-BIM cells, Caspase-Glo 3/7 luminescence, 3 h; percent of clofoctol response, vehicle zero | caspase activation, % (no concentration beside the values);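 active = over half of replicate activation scores above 10%, or exactly half above 10 with the replicate mean above 10; inconclusive = replicate mean below 10 yet half the replicates above 10; inactive = over half of replicates below 10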
SR-BI uptake up = SR-BI HDL lipid transfer activation. CHO ldlA[mSR-BI] cells, DiI-HDL uptake fluorescence, 3 h; 100 = double the neutral-control signal. activation, % at 12.5 µM. hit rate 0.096% among 320,000. AID 504775;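 active = mean replicate activation of at least 60% and every replicate at or above 60%; inconclusive = mean or all-replicate condition met, but not both; inactive = mean below 60% and not all replicates reaching 60%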
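Material: SR-BI-overexpressing, LDLR-lacking CHO cells | Dosing: Single compound concentration, delivered by pin transfer | Probe or stimulus: Labelled HDL, 10 µg/mL | Signal: Bottom-read cell fluorescence after medium removal, ex 550/em 595 nm | Schedule: 3 h, 37 °C | Evaluation: HDL uptake via cellular fluorescence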
Hits are given with their value; 0 = inactive; ? = inconclusive; - = no result given; ! = not active in a repeat.

SMILES | Vif inh | TAG inh | SR-BI HDL uptake | Bfl-1 A1 inh | SR-BI uptake up
CCOc1ccccc1NS(=O)(=O)c1cccc2nsnc12 | 0 | - | 0 | 0 | 0
Cc1ccc(C(=O)Nc2nc(-c3ccccn3)cs2)s1 | 0 | 0 | 0 | 0 | 0
COc1ccc(CNC(=O)CSc2nc(-c3ccccc3)cc(-c3cccs3)c2C#N)cc1 | 0 | 0 | 0 | 0 | 0
CCN(Cc1nc2ccccc2c(=O)[nH]1)C(=O)c1ccc(C)c(NC(=O)c2ccco2)c1 | 0 | 0 | 0 | 0 | 0
CCOc1ccc(CNC(=O)c2ccccc2NC(=O)C2=CSCCO2)cc1 | 0 | - | 0 | 0 | 0
O=C1Nc2cc(C(=O)N3CCN(c4ccccc4F)CC3)ccc2NC1CSCc1ccccc1F (configuration not stated) | - | - | - | 0 | -
CC1(C)O[C@@H]2C[C@H]3[C@@H]4CCC5=CC(=O)C=C[C@]5(C)[C@@]4(F)[C@@H](O)C[C@]3(C)[C@]2(C(=O)CO)O1 | 0 | 0 | 0 | 0 | 0
COc1ccc(Cl)cc1NC(=O)C1CCN(C(=O)C2CC(=O)N(c3ccc(C)cc3)C2)CC1 (configuration not stated) | 0 | - | 89.3 | 0 | 0
CCN=C1S/C(=C/c2ccc(-c3ccc(F)cc3)o2)C(=O)N1CC | 0 | - | 72.0 | 0 | 0
Cc1ccc(C)c2sc(NC(=O)c3ccc(N4C(=O)CCC4=O)cc3)nc12 | 0 | 0 | 79 | 0 | 0
CC(C)CN1CCC(=O)N(CCO)CC1 | 0 | 0 | 0 | 0 | 0
CN(C)CCCNCCCNC(=O)c1ccco1 | 64.8! | 0 | 0 | 0 | 0
O=C(N/N=C\c1c(O)ccc2ccccc12)c1ccc(S(=O)(=O)N2CCCCC2)cc1 | 0 | - | 143 | 0 | 0
CC1CCN(C(=O)COC(=O)c2ccccc2NCCO)CC1 | 0 | 0 | - | - | -
CCC1(CC)NC(=O)N(CC(=O)OC(C)C(=O)Nc2cc([N+](=O)[O-])ccc2OC)C1=O (configuration not stated) | - | 0 | 74 | 0 | 0
CCC(C)C(=O)N1CCc2cc(-c3csc(N)n3)ccc21 (configuration not stated) | 0 | 0 | 0 | 0 | 0
CC[n+]1c(/C=C/N(C)c2ccccc2)n(-c2ccccc2)c2ccc(-c3nc4ccccc4s3)cc21 | ? | - | 78 | 0 | 0
O=C(CCn1c(=S)oc2ccccc21)Nc1cc([N+](=O)[O-])ccc1F | 0 | - | 0 | 0 | 0
Cc1cc2c(sc3c(C)ccc(C)c32)c(C)n1 | 0 | 0 | 0 | 0 | 0
CCN1C(=O)/C(=C2/Sc3ccccc3N2CC)S/C1=N\c1ncn[nH]1 | 0 | 0 | 73.7 | 0 | 0
COc1ccc(CCNC(=O)COC(=O)c2cc(S(=O)(=O)N3CCOCC3)ccc2C)cc1OC | 0 | 0 | 0 | 0 | 0
O=C(NCc1ccccc1)c1ccc(S(=O)(=O)N2CCCCCC2)cc1 | 76.7 | 0 | - | - | -
Cc1cc(=O)[nH]c(NN=Cc2cc(Br)ccc2O)n1 | 0 | 0 | 96.8 | - | 0
O=C(CN1C(=O)CC(c2ccco2)Sc2ccccc21)NC1CCCCC1 (configuration not stated) | 0 | 0 | 0 | 0 | 0
O=C(CSc1nncs1)NCc1ccc(F)cc1 | 50.9 | 0 | - | 0 | -
SMILES | Vif inh | TAG inh | SR-BI HDL uptake | Bfl-1 A1 inh | SR-BI uptake up
COc1ccccc1NC(=O)C(=O)c1cn(CC(=O)N2CCCC2)c2ccccc12 | 0 | - | 0 | 0 | 0
CCCn1c(SCC(=O)Nc2ccc(S(=O)(=O)N(C)C)cc2)n[nH]c1=O | 0 | 0 | 0 | 0 | 0
COc1cc(-c2noc(C)c2C(=O)NCCCN2CCOCC2)cc(OC)c1OC | 0 | 0 | 0 | 0 | 0
O=[N+]([O-])c1ccccc1/C=C/C=N/Nc1nc(N2CCCCC2)nc(N2CCCCC2)n1 | 0 | 0 | 79 | 0 | 0
Cc1ccc(C)c(S(=O)(=O)N2CCCOC2CNC(=O)C(=O)NCc2ccccn2)c1 (configuration not stated) | 0 | 0 | 0 | 0 | 0
COc1ccc2ccccc2c1/C=N/NC(=O)c1cccc([N+](=O)[O-])c1 | - | - | 86 | 0 | 0
COc1ccc(CCN=C(N)Nc2nc(C)cc(C)n2)cc1 | 0 | 0 | 0 | 0 | 0
CC1(C)Oc2ccc(C(=O)N/N=C/c3ccc(O)cc3)cc2NC1=O | 108.8 | - | - | 0 | -
CCOC(=O)N1CCN(C(=O)CSCC(=O)Nc2nc(-c3ccc(-c4ccccc4)cc3)cs2)CC1 | 0 | 0 | 85 | 0 | 0
Cn1cc(C(=O)c2ccc(Cl)cc2Cl)cc1C(=O)N/N=C(\N)COc1cccc(C(F)(F)F)c1 | 0 | 0 | 81 | 0 | 0
CC(=O)Oc1ccc(C(=O)Nc2ccccc2NC(=O)c2ccc(OC(C)=O)cc2)cc1 | 0 | - | 0 | 0 | 0
CC(=O)Nc1ccc(NC(=O)COc2ccc(-c3ccc(C#N)cc3)cc2)cc1 | 55 | 0 | 0 | 0 | 0
CC(C)OCCCNC(=O)c1c(N)n(/N=C/c2ccccn2)c2nc3ccccc3nc12 | 0 | 0 | 0 | 0 | 84
CC(OC(=O)c1ccc(S(C)(=O)=O)c([N+](=O)[O-])c1)C(=O)NC1C2CC3CC(C2)CC1C3 (configuration not stated) | 0 | 65 | - | - | -
CCN1CC(CN(C)Cc2nc(Cc3ccccc3)no2)CC1=O (configuration not stated) | 0 | 0 | 0 | 0 | 0
Cc1ccc(NC2=C(NC(=O)c3ccccc3)C(=O)c3ccccc3C2=O)cc1Cl | 0 | - | 79 | 0 | 0
C/C(CC(=O)NCc1ccc(F)cc1)=N\NC(N)=S | 0 | 0 | 87 | 0 | 0
COc1cc(OC)cc(-c2sc3ccc(OC)cc3c2C#CCO)c1 | 0 | 0 | 79 | 0 | 0
CCOC(=O)c1ccc2c(c1)n(CC)c(/C=C/N(C)c1ccccc1)[n+]2CC | 0 | - | 0 | 0 | 0
Cc1ccccc1COn1nnc2ccc(S(=O)(=O)N3CCOCC3)cc21 | ? | 0 | 0 | 0 | 0
C=CCNc1cc(F)ccc1S(=O)(=O)NCC=C | - | 0 | 0 | - | 0
COc1ccccc1NC(=O)CN1CCN(C(=O)c2ccco2)CC1 | 0 | 0 | 0 | 0 | 0
CC(C)C(NC(=O)C12CC3CC(CC(C3)C1)C2)C(=O)N/N=C/C1=C(N2CCOCC2)C(=C\c2cccc([N+](=O)[O-])c2)/CC1 (configuration not stated) | 0 | - | 85 | 0 | 0
COc1ccc(C(=O)Nc2nc3cc(OC)c(OC)cc3c(=O)[nH]2)cc1 | 0 | - | 85.9 | 0 | 0
CCCCN1C(=O)/C(=C/C=C2\Oc3ccccc3N2CC)SC1=S | 69 | 0 | 89 | - | 0
C=C[C@@]1(C)CC(=O)[C@]2(O)[C@@]3(C)[C@@H](O)CCC(C)(C)[C@@H]3[C@H](O)[C@H](OC(C)=O)[C@@]2(C)O1 | 75 | 0 | 0 | 0 | 0
CN(CCOc1ccccc1)C(=O)C1CCC(=O)N(CCc2ccc(Cl)cc2)C1 (configuration not stated) | 0 | 0 | 0 | 0 | 0
CC1(C(=O)NS(=O)(=O)c2cccc(OC(F)F)c2)CCN1C(=O)c1ccco1 (configuration not stated) | 58.5 | 0 | - | - | -
CN(C)S(=O)(=O)c1ccc(Cl)c(C(=O)NC2CCCCCCC2)c1 | 0 | - | 0 | 0 | 0
Cc1cc(C(=O)NNC(=O)[C@H](C)NC(=O)c2ccc(Br)cc2)c(C)o1 | 0 | 0 | 0 | 0 | -
